This is an account of results in ChEMBL document CHEMBL4513216, “Probing the Open Global Health Chemical Diversity Library for Multistage-Active Starting Points for Next-Generation Antimalarials” (ACS Infect Dis, 2020).

Each structure is given as a SMILES string.

A short description of this series: Toxicity liver stage against HepG2, at 10uM. Type of series: cell-based. Set-up: test concentration 10 uM, cell line HepG2-A16-CD81EGFP. The note with it: human, HepG2-A16-CD81EGFP cells; read-out: INHIBITION
Summed up:
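Uninfected HepG2-A16-CD81EGFP cells, 3 × 10^3 per well, 1536-well, plated on prespotted compound at 10 μM final, parasite-free screening media added to match infected plates; puromycin 10 μM positive, DMSO 0.5% negative; run in parallel with 48 h PbLuc assay at 37 °C, 5% CO2; viability by CellTiter-Glo luminescence, normalized to controls.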
As for `COc1ccc(-c2cc(N)on2)cc1OC`, the cytotoxicity at 10 µM was -9.85%.
Then `Cc1c(C(=O)O)oc2ccc(I)cc12`, with -1.87%; and `O[C@H]1CC[C@@H](Cc2cc(-c3ccccc3)on2)O[C@@H]1CNCC1CC1`, with -6.21%.
Then `NC(=O)CN1CCC2(CC1)CC(=O)c1ccc3ccccc3c1O2`, with 1.76%; and `CC(=O)N1CC(c2ncn(C(C)C)n2)c2cc(C(=O)NC(C)C)ccc21` (stereo not given), with 8.22%.
Then `O=C(c1ccco1)N1CCc2onc(CN3CCCC3)c2C1`, with 4.38%.
Take `O=C(c1ccccn1)N1CC[C@H]2C(=O)N(c3ccsc3)CCO[C@H]2C1`: the cytotoxicity at 10 µM turned out to be 11.6%.
The same measure for `Cc1cnc(C(=O)N2CCC3(CC2)C(=O)NCCN3CC(C)C)cn1`: 8.52%; for `N#Cc1ccc(OC[C@]23COC[C@H]2CN(Cc2nccs2)C3)nc1`: 2.37%; for `CCC1=N[C@@]2(CC[C@@H]3CN(C(=O)Nc4ccccc4)C[C@@H]32)C(=O)N1C`: 16.8%.
Then `CCn1cc2c(n1)C(COC)CN(C(=O)COc1ccccc1)C2` (stereo not given), with -2.88%.
For `c1cc([C@H]2C[C@@H]3CCN(Cc4nccs4)C[C@H]3O2)ncn1`, the cytotoxicity at 10 µM was -150%.
As to `O=C(O)Cn1nc(-c2ccccc2F)ccc1=O`, the cytotoxicity at 10 µM is 2.87%.
Then `COC(=O)C(CCSC)NC(=O)Cc1c(C)nn(-c2ccccc2)c1C` (stereo not given), with -4.31%.
The same measure for `Nc1nc(N2CCCCC2)ncc1C(=O)NCc1ccc(F)c(Cl)c1`: -17.2%; for `COc1ccc(-c2nnsc2C(=O)N2CCSCC2)cc1`: -1.17%.
Then `O=C(COCC(=O)N(c1ccccc1)c1ccccc1)N1CCCCC1`, with 2.33%; and `Cc1cc(-c2cnc(N3CCCC(C)C3)nc2C(C)C)on1` (stereo not given), with 3.05%.
In the case of `CC1(C(N)=O)CN(CC2CCOCC2)CCO1` (stereo not given), the cytotoxicity at 10 µM is -0.74%.
The same measure for `CN(C)c1cc(C2CCN(C(=O)c3cnn(C)c3)CC2)ccn1`: 0.075%; for `CC(C)N1CCC(c2n[nH]cc2-c2ccnc(N)c2)C1` (stereo not given): 2.16%.
Then `NCC(=O)N1CCC(c2cncc(Oc3cccnc3)n2)CC1`, with -9.08%; and `N#CCCCS(=O)(=O)NC1(c2ccc(F)cc2)CC1`, with 2.9%.
Then `OC(c1cnn(-c2ccccc2)c1)C(F)(F)F` (stereo not given), with -3.75%.
Regarding `Cc1nn(C)c(C)c1CCC(=O)NCC1(C(N)=O)CCOCC1`, the cytotoxicity at 10 µM is 7.75%.
The same measure for `CCC(C#N)NC(=O)c1sccc1OC` (stereo not given): 1.88%; for `COCC1CCCN(c2cncc(OCc3ccccc3)n2)C1` (stereo not given): -4.08%; for `COc1cc(CNC(=O)COC2CCCCC2)ccc1O`: 6.81%.
As to `COCCN(CC(F)F)c1cc(COC)nc2ncnn12`, the cytotoxicity at 10 µM is 9.08%.
The same measure for `CC(C)(C)C(NC(=O)CCS(C)(=O)=O)c1ccc(F)cc1F` (stereo not given): -0.189%; for `Cc1cc(C2CCCN(Cc3ncc(C(C)C)o3)C2)n[nH]1` (stereo not given): 4.29%; for `Cc1cn(CC(=O)NC2CCC(C(=O)O)CC2)c2ccccc12` (stereo not given): -0.214%.
The same measure for `CCN(CC)C(CNS(=O)(=O)c1ccc(C(C)=O)cc1)c1ccco1` (stereo not given): -20.1%.
Then `COc1ccnc(N(C)Cc2ccco2)n1`, with 14%; and `Cc1cccc2c(CCNC(=O)NCC[S+](C)[O-])c[nH]c12` (stereo not given), with 9.62%; and `CN(CCCc1cc(-c2cccc(F)c2)n[nH]1)C(=O)Cn1cncn1`, with -129%.
Turning to `Cc1ccc(CN(C)C(=O)c2cccc(NC(N)=O)c2)o1`, the cytotoxicity at 10 µM was determined as 14.2%.
The same measure for `CCS(=O)(=O)N1CCCn2c(nc(CN3CCCC3)cc2=O)C1`: 1.88%.
The same measure for `CN(C)[C@@H]1CCN(S(C)(=O)=O)[C@H]1Cc1ccccc1`: 11.7%.
Then `CN1Cc2ccccc2CC2(CCN(C(=O)N3CCOCC3)CC2)C1=O`, with 1.02%.
`CCN1Cc2ccccc2CC2(CCN(C)CC2)C1=O`: the cytotoxicity at 10 µM amounted to 14.3%.
The same measure for `Cn1ccc(C(=O)NC2CCC23CCN(C(=O)c2ccnnc2)CC3)c1` (stereo not given): -72%.
The same measure for `CCOCC(=O)N1CC[C@H]2[C@@H]1CCC(=O)N2Cc1csc(C)n1`: -85.2%; for `CS(=O)(=O)N[C@@H]1CN(C(=O)c2cnccn2)[C@@H]2CCCO[C@@H]21`: -73.4%.
Then `Cc1cc(C(=O)N2CC[C@H]3C[C@H](c4ccncn4)O[C@@H]3C2)no1`, with -78%; and `OC1(CN2CCCC2)COCCN(c2nnc(-c3ccccc3)s2)C1` (stereo not given), with -10.1%.
For the compound `CCc1nc(CN(C)C(=O)c2cc(NC(C)=O)ccc2Cl)no1`, the cytotoxicity at 10 µM is -1.71%.
Take `COc1ccc(C(=O)N2CCN(C(=O)CCCc3cn[nH]c3)CC2)cc1`: the cytotoxicity at 10 µM was -5.63%.
Take `COC(=O)c1cc2n(n1)CCCN(C(=O)Cc1c[nH]c3ccccc13)C2`: the cytotoxicity at 10 µM turned out to be 2.61%.
The same measure for `CCOC(=O)N1CCC(NCC2CCN(c3cnn(C)c(=O)c3)C2)CC1` (stereo not given): 8.39%; for `NC(=O)CN1CCC(C(=O)NCC(O)c2cccc(F)c2)CC1` (stereo not given): 10.8%; for `Oc1ccc(CCC2CCCCN2Cc2noc(C3CC3)n2)cc1` (stereo not given): 0.55%.
Then `CCCN(CCO)C(=O)C1CCC(=O)N(Cc2ccc(Cl)cc2)C1` (stereo not given), with 10.4%; and `CCNc1ncc(C(=O)NCc2cccc(OC(F)(F)F)c2)cn1`, with -2.94%; and `Cc1cc2nc(-c3ccccc3)cc(NCC3CCCOC3)n2n1` (stereo not given), with -3.54%.
Then `CCn1ncc2[nH]c(-c3cc(OC)c(OC)cc3OC)nc21`, with -2.61%.
With `COCc1cc(NCCc2ccccn2)n2nccc2n1`, the cytotoxicity at 10 µM was -0.464%.
The same measure for `CCC(O)CNC(=O)c1coc(COc2ccc3sc(C)nc3c2)n1` (stereo not given): 16.3%; for `Cc1nc(CN2CCCC(NCc3ccc(Cl)s3)C2)no1` (stereo not given): -3.18%.
Then `Cc1cc(C)c(CNC(=O)N(C)Cc2ccoc2)c(=O)[nH]1`, with -6.02%; and `Cc1nc(C)n(CC2CN(Cc3ccccc3OC(C)C)CCO2)n1` (stereo not given), with -0.248%; and `CN(CC(=O)NC1CCOCC1)C1CCCN(c2cccnn2)C1` (stereo not given), with -8.97%.
For the compound `Cc1ccccc1C1CCCN1Cc1ccc(S(=O)(=O)N(C)C)o1` (stereo not given), the cytotoxicity at 10 µM was -3.42%.
The same measure for `Cc1ccc(-c2nc(CN3CCC(N4CCNC4=O)CC3)co2)cc1`: -7.73%.
The same measure for `c1csc(-c2noc(CN3CCc4cncnc4C3)n2)c1`: -9.5%; for `Cc1cc(CN2CCN(C(=O)NCc3csc(C)n3)CC2)no1`: -17.6%; for `O=c1[nH]c(CCN2CCCC2Cn2cncn2)nc2ccccc12` (stereo not given): -5.48%.
Take `COc1ccccc1C(O)CNC(=O)NCc1cc[nH]n1` (stereo not given): the cytotoxicity at 10 µM was -8.81%.
The same measure for `CC(C)c1nc(C2CCCN2Cc2nccn2CC(F)(F)F)no1` (stereo not given): -18.9%; for `Cc1nn(C)c(C)c1C1CCCN1CC(=O)NCc1ccccn1` (stereo not given): 0.702%; for `CCCOc1cccc(C(=O)N2CCCC(n3cncn3)C2)c1` (stereo not given): -4.39%.
In the case of `CN(Cc1nnc2n1CCC2)C(=O)c1ccc2c(c1)OCCCO2`, the cytotoxicity at 10 µM was -8.68%.
Then `Cc1csc(N2CCN(C(=O)CCCNc3ncccn3)CC2)n1`, with -16.3%.
For the compound `Cc1cccc(OCCC(=O)NC(C)c2nnc3n2CCC3)c1` (stereo not given), the cytotoxicity at 10 µM is -12.8%.
Then `COc1ccc(CNC(=O)Nc2ccc(N3CCCC3)nc2)cc1O`, with -18.1%.
With `COCc1nc(C(=O)N2CCCC(n3nc(C)nc3C)C2)cs1` (stereo not given), the cytotoxicity at 10 µM is -24.1%.
For `Nc1ncnc2nc(C3CCCCN3)ccc12` (stereo not given), the cytotoxicity at 10 µM is 5.74%.
Then `Cc1noc(C)c1CN1CC[C@@H]2O[C@@H](COCC3CC3)CC[C@@H]21`, with 6.46%; and `c1cnc(NC2COC3(CCN(Cc4cc[nH]n4)CC3)C2)nc1` (stereo not given), with -1.17%; and `COc1ccc(CN2CCC3(CC2)CN(c2ccccn2)CCO3)cc1`, with 2.87%.
Then `Cc1nc(CN2CCOCC3(CCN(c4ncccn4)C3)C2)cs1` (stereo not given), with -22.8%; and `CN(C)C(=O)CN1CC[C@]2(CN(CC3CC3)C[C@H]2c2ccccc2)C1=O`, with 1.46%; and `COc1ccc(CN2CCO[C@@H]3C[C@@H](C(=O)NC(C)C)C[C@H]32)cc1`, with 8.31%.
The same measure for `CC(=O)CN1CC2(CCNCC2)COc2ccccc2S1(=O)=O`: 3.13%.
With `CCN1CCC(c2nc3ccc(NC(C)C)cn3n2)CC1`, the cytotoxicity at 10 µM was -22.3%.
As to `Cc1ccc(NCc2cn3c(n2)CN(Cc2ccoc2)CC3)nn1`, the cytotoxicity at 10 µM was determined as 9.43%.
Then `Cc1cccc(CNC2CCCc3c2cnn3Cc2ccccc2)c1` (stereo not given), with -16.6%; and `O=C(NCc1ccccn1)[C@@H]1COC[C@H]2CN(C3CCC3)C[C@H]21`, with -79.1%.
The same measure for `O=C(c1cc[nH]n1)N1CC[C@@H]2CN(Cc3ccncc3)S(=O)(=O)[C@@H]2CC1`: 10.5%; for `CCS(=O)(=O)N1CCN(CCn2cccn2)c2nc(C)ccc2C1`: 9.88%.
Then `COCCN(C)C1COC2(CCN(Cc3cccc(F)c3)CC2)C1` (stereo not given), with -79.3%; and `CC(C)n1nc(CN2CCCCC2)c2c1CN(C(=O)c1ccno1)C2`, with 4.19%.
In the case of `COCCn1cc2c(n1)C(CNCc1nccs1)OCC2` (stereo not given), the cytotoxicity at 10 µM was -0.726%.
The same measure for `CNC(=O)c1ccc2c(c1)C1(CCN(CC3CC3)CC1)C(=O)N2`: -0.843%.
Then `O=S(=O)(c1cccs1)N1CCCn2cnc(CO)c2C1`, with 5.89%.
